Source: ChEMBL document CHEMBL1127567, “Retro-binding tripeptide thrombin active-site inhibitors: discovery, synthesis, and molecular modeling” (J Med Chem, 1994)
Square brackets hold non-standard residues; d marks the D form. Peptide text beside a SMILES is read from it. Phe(ol) = N[C@H](CO)Cc1ccccc1; Ahp = NCCCCCCC(=O)O; Ahx = NCCCCCC(=O)O; Ava = NCCCCC(=O)O; GABA = NCCCC(=O)O

Key:
[1] = molecular target: Coagulation factor X (Homo sapiens, UniProt P00742); experiment: In vitro activity against Factor Xa was determined
[2] = molecular target: T1, Plasminogen (Homo sapiens, UniProt P00747); experiment: In vitro activity against […] was determined
[3] = molecular target: T2, Prothrombin (Homo sapiens, UniProt P00734); experiment: In vitro activity against thrombin was determined
[4] = molecular target: Serine protease 1 (Homo sapiens, UniProt P07477); experiment: In vitro activity against trypsin was determined
[5] = molecular target: T2, Prothrombin; experiment: In vitro activity against thrombin with 10 uM substrate s-2238 (D-Phe-Pip-Arg-pNA)
[6] = molecular target: T1, Plasminogen; experiment: In vitro activity against plasmin was determined
[7] = molecular target: T2, Prothrombin; experiment: In vitro activity against thrombin was determined, using a 10 uM substrate s-2238 (D-Phe-Pip-Arg-pNA); 20-30
In short: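 Human α-thrombin (0.1 unit/mL) preincubated with inhibitor for 3 min at room temperature in pH 7.4 buffer (30 mM HEPES, 145 mM NaCl, 5 mM KCl, 1 mg/mL PEG-8000). […] Absorbance change at 405 nm followed kinetically. Values are means of at least triplicate determinations.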

T1 sequence (P00747 97-580 limits assumed): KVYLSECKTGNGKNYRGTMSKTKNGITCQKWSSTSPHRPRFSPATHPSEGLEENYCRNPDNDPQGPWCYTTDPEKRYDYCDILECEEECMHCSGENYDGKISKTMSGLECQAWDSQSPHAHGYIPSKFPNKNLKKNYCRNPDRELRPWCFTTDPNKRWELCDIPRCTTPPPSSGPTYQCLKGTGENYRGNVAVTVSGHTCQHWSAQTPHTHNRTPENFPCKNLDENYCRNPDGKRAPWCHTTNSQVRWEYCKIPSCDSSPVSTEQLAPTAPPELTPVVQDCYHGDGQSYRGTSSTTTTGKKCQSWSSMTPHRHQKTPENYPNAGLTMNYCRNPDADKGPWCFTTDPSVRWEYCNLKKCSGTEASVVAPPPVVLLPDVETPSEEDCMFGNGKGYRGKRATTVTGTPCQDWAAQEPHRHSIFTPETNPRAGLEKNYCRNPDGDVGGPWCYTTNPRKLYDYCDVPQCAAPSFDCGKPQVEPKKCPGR
T1 sequence (P00747 581-810 limits assumed): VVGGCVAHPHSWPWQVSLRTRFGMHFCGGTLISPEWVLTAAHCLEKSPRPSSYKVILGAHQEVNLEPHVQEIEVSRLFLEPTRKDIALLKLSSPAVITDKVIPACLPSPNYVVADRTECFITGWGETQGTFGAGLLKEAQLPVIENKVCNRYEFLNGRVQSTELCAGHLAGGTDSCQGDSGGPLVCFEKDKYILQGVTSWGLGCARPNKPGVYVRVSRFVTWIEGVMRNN
Coagulation factor X, sequence (P00742 41-179 limits assumed): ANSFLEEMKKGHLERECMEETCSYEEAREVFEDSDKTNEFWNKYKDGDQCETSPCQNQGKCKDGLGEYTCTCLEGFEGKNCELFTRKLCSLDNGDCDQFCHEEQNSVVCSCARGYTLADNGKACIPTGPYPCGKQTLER
Coagulation factor X, sequence (P00742 235-488 limits assumed): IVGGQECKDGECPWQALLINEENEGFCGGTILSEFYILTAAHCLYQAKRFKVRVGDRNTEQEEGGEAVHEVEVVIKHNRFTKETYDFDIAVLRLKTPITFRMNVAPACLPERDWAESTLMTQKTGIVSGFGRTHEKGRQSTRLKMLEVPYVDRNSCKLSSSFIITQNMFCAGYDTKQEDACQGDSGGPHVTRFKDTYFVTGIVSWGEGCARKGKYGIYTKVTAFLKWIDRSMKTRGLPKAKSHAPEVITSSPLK
Serine protease 1, sequence (P07477 whole entry): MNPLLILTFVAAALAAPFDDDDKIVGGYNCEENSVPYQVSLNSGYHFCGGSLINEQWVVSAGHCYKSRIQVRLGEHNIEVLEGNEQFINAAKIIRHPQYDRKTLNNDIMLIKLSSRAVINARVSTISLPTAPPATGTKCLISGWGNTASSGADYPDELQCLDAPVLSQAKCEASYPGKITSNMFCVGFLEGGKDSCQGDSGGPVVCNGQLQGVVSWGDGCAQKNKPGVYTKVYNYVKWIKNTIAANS

Compound	IC50 [5]	other results
CN[C@H](Cc1ccccc1)C(=O)N1CCC[C@H]1C(=O)N[C@H](C=O)CCCN=C(N)N	–	IC50 [1]: 4 µM; IC50 [2]: 0.23 µM; IC50 [3]: 0.008 µM; IC50 [4]: 0.008 µM
CC(C)C[C@H](NC(=O)[C@H](Cc1ccccc1)NC(=O)CCCN=C(N)N)C(=O)N[C@@H](CC1CCCCC1)[C@@H](O)c1nccs1	–	IC50 [1]: 6 µM; IC50 [6]: 143 µM
CC(C)C[C@H](NC(=O)[C@@H](N)Cc1ccccc1)C(=O)N[C@@H](CC1CCCCC1)[C@@H](O)c1nccs1	> 530 µM	–
COC(=O)C(O)[C@H](CCCCN)NC(=O)[C@@H]1CCCN1C(=O)[C@H](N)Cc1ccccc1 (some centres undefined)	–	IC50 [7]: 30 µM
COC(=O)[C@H](Cc1ccccc1)NC(=O)[C@H](CC(C)C)NC(=O)[C@@H](N)Cc1ccccc1 (H-Phe-Leu-Phe-OMe)	> 333 µM	–
COC(=O)[C@H](Cc1ccccc1)NC(=O)[C@H](CC(C)C)NC(=O)[C@H](Cc1ccccc1)NC(=O)CCCN (H-[GABA]FLF-OMe)	> 300 µM	–

More lines, main results first:

IC50 [5]	Compound	other results
7.5 µM	CC(C)C[C@H](NC(=O)[C@H](Cc1ccccc1)NC(=O)CCCCCN)C(=O)N[C@@H](CC1CCCCC1)[C@@H](O)c1nccs1	–
1.41 µM	COC(=O)[C@H](Cc1ccccc1)NC(=O)[C@H](CC(C)C)NC(=O)[C@H](Cc1ccccc1)NC(=O)CCCNC(=N)N	–
154 µM	COC(=O)[C@H](Cc1ccccc1)NC(=O)[C@H](CC(C)C)NC(=O)[C@H](Cc1ccccc1)NC(=O)CCCCNC(=N)N	–
17.6 µM	COC(=O)C(O)[C@H](CCCCN)NC(=O)[C@@H]1CCCN1C(=O)[C@@H](Cc1ccccc1)NC(=O)CCCCCN (some centres undefined)	–
> 200 µM	COC(=O)[C@H](Cc1ccccc1)NC(=O)[C@H](CC(C)C)NC(=O)[C@H](Cc1ccccc1)NC(=O)CCCCCNC(=N)N	–
330 µM	COC(=O)[C@H](Cc1ccccc1)NC(=O)[C@H](CC(C)C)NC(=O)[C@H](Cc1ccccc1)NC(=O)CCCCCCN (H-[Ahp]FLF-OMe)	–
80 µM	COC(=O)[C@H](Cc1ccccc1)NC(=O)[C@H](CC(C)C)NC(=O)[C@H](Cc1ccccc1)NC(=O)CCCCCN (H-[Ahx]FLF-OMe)	–
57.1 µM	COC(=O)[C@H](Cc1ccccc1)NC(=O)[C@H](CC(C)C)NC(=O)[C@H](Cc1ccccc1)NC(=O)CCCCN (H-[Ava]FLF-OMe)	–
100 µM	CC(C)C[C@H](NC(=O)[C@H](Cc1ccccc1)NC(=O)CCCCN)C(=O)N[C@H](CO)Cc1ccccc1 (H-[Ava]FL[Phe(ol)])	–
